Screening results as filed in PubChem.
hERG rescue: hERG (human) protection from proarrhythmic block | Q12809 | CHO-hERG, FluxOR thallium flux, dofetilide IC70 present | activation (rescue from dofetilide block), less the hit threshold, % at 10 µM | 310,000 tested, 0.51% active | AID 1511;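 active = activation above the mean of controls blocked by dofetilide plus 5 SD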;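 also: thallium influx through hERG after potassium depolarization seen as dye fluorescence rise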
KCNQ1 block: blocks the human KCNQ1 potassium channel. 310,000 tested, 1.3% active. B-score at 10 µM. P51787. CHO-K1 KCNQ1, FluxOR thallium flux fluorescence; stronger effect = higher value;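 active = compounds whose thallium flux B-score, printed positive for inhibition, exceeds three library SD while starting fluorescence stays within three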;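 also: channel opened by potassium depolarization with thallium stimulus after 20 min compound exposure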
KCNK3 inh: human KCNK3 channel inhibition, primary screen; O14649; CHO-KCNK3 thallium flux, FluxOR fluorescence; stronger effect = lower value; B-score at 10 µM; 340,000 tested, 0.84% active; AID 602410;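 active = B-score under library mean minus 4 SD, starting fluorescence ratio at most library mean plus 5 SD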;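 also: more negative B-score means stronger inhibition of thallium flux through KCNK3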
Target sequence (O14649 whole entry, looked up): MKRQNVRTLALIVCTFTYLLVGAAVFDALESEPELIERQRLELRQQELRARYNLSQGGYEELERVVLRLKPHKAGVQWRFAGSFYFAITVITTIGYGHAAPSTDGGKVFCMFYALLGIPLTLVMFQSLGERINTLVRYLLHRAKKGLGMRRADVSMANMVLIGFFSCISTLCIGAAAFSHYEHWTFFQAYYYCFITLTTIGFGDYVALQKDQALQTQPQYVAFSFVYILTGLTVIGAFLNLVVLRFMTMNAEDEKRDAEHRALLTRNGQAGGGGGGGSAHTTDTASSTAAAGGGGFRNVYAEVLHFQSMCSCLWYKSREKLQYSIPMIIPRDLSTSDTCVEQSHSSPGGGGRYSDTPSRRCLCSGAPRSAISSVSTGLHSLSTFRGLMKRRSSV
KCNQ1 act: potentiates or activates the human KCNQ1 potassium channel | P51787 | CHO-K1 KCNQ1, thallium flux FluxOR fluorescence; stronger effect = higher value | B-score at 10 µM | 310,000 tested, 0.35% active | AID 2648;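 active = fluorescence ratio B-score, a plate-corrected score, at least three library SD, with initial intensity B-score within 5 SD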
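assay system = CHO-K1 cells stably expressing KCNQ1 | medium = assay buffer, equal DMSO in all wells | timing = 37 °C overnight plating, 90-min dark dye load, 20-min compound pretreatment | measured by = kinetic FluxOR thallium fluorescence, 10-s 1-Hz baseline, 110-s post-stimulus read | measure = fluorescence change relative to baseline, converted to B score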
KCNK9 block: blocks the human KCNK9 two-pore domain potassium channel; AID 488922; B-score at 10 µM; 310,000 tested, 1.2% active; Q9NPC2; HEK293 KCNK9, FluxOR thallium flux fluorescence; stronger effect = lower value;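 active = ratio B-score over 3 SD below the library mean, with starting fluorescence within 5 SD of its mean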;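 also: negative B-score means less thallium flux so channel inhibition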
KCNK9 inh conf: human KCNK9 inhibitor confirmation | shares compounds with KCNK9 block | HEK293 KCNK9 cells, FluxOR thallium flux fluorescence | inhibition, % at 10 µM | 4,900 tested, 43% active;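 active = thallium signal inhibited by more than 5 SD of the compound-free buffer control wells, on both duplicate plates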
Kir2-1 spec: selectivity of KCNK9 modulators against mouse Kir2.1; shares compounds with KCNK9 block; AID 492993; inhibition, % at 10 µM; Kir2.1 cells, FluxOR thallium flux fluorescence; 4,900 tested, 4% active;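 active = thallium signal drop more than 5 SD beyond the mean of the no-compound control wells, seen in both duplicate plates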;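 also: signal is fluorescence rise after thallium addition divided by baseline fluorescence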
HEK293 Tl ctr: non-induced cell nonspecific activity of KCNK9 modulators | shares compounds with KCNK9 block | non-induced KCNK9-HEK293, FluxOR thallium flux | inhibition, % at 10 µM | 4,900 tested, 40% active;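 active = thallium signal drop beyond 5 SD of the untreated control mean, on both duplicate plates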
Hits are given with their value; – = inactive; · = not tested or not shown. Compounds with a hit are over-represented: about 3.1% of the library has one in this group of screens.

SMILES	hERG rescue	KCNQ1 block	KCNK3 inh	KCNQ1 act	KCNK9 block	KCNK9 inh conf	Kir2-1 spec	HEK293 Tl ctr
CC(C)=CCc1c(-c2ccc(O)cc2O)oc2c3c(cc(O)c2c1=O)OC(C)(C)C=C3	–	–	·	–	–	–	–	–
CC(C)c1ccc(NC2CCCN(C(=O)CN3C(=O)CSC3=O)C2)cc1 (configuration not stated)	–	–	–	–	–	·	·	·
CC1=CC(C/C(C)=C/COc2ccc3ccc(=O)oc3c2)OC1=O (configuration not stated)	–	–	–	–	–	·	·	·
Cc1ccc(CSCCNC(=O)CSCc2ccc([N+](=O)[O-])cc2)cc1	–	–	–	–	–	–	–	–
Cc1ccc2c(c1)N(C(=O)CCC(=O)NCC(C)c1ccccc1)CC(C)O2 (configuration not stated)	–	–	–	–	–	·	·	·
O=C(CCN1c2ccccc2Sc2ccccc21)Oc1ccccc1	–	–	–	–	–	·	·	·
COc1ccc(C(CNC(=O)c2ccc(OCc3c(C)noc3C)cc2)N2CCCC2)cc1 (configuration not stated)	·	·	–	·	·	·	·	·
CCOc1ccc(NC(=O)CCC(=O)N/N=C2\CCCc3ccccc32)cc1	–	–	–	–	–	·	·	·
O=C(NCc1ccco1)N1c2ccccc2Sc2ccccc21	–	–	–	–	–	–	–	–
COc1ccc(C(CNC(=O)c2ccco2)N2CCCC2)cc1 (configuration not stated)	·	·	–	·	·	·	·	·
C/C(=N\N=c1/scc(C)n1Cc1ccco1)c1cccc([N+](=O)[O-])c1	–	–	–	–	-8.7	–	–	–
CC1=NN(c2ccc(C)cc2)C(=O)/C1=C/c1ccc(-c2cc([N+](=O)[O-])ccc2O)o1	–	–	–	–	–	·	·	·
COCCn1c(SCC(=O)Nc2c(C)n(C)n(-c3ccccc3)c2=O)nc2ccccc2c1=O	·	·	–	·	·	·	·	·
COc1ccc(OC)c(-n2c(SCC(=O)Nc3cccc(S(N)(=O)=O)c3)nc3ccccc3c2=O)c1	–	–	–	–	-13	56%	–	34%
Cc1cccc(C(=O)N2CCN(Cc3nc4sc5c(c4c(=O)[nH]3)CCCC5)CC2)c1	–	–	–	–	–	·	·	·
CC(C)COc1cccc(C(=O)N(CC(=O)Nc2ccccc2C(F)(F)F)Cc2ccco2)c1	·	·	–	·	·	·	·	·
O=c1c2sccc2nc(SCc2ccc([N+](=O)[O-])cc2)n1Cc1ccccn1	–	–	–	–	-9.57	74.0%	–	27.5%
COC(=O)c1ccc(C(=O)OC)c(NC(=O)CCC(=O)O)c1	–	–	–	–	–	·	·	·
Cc1cc(NC(=O)C(C)C)ncc1NC(=O)c1ccccn1	–	–	–	–	–	–	–	–
C/C(=N/OC(=O)c1ccccc1Br)c1ccc(C)cc1	–	–	–	–	-12.4	58.5%	–	34.5%
Cc1ccc(S(=O)(=O)N2CCOCC2)cc1NC(=O)COC(=O)COc1ccccc1[N+](=O)[O-]	·	·	–	·	·	·	·	·
CCc1cc(C(=O)N(CCCOC)c2c(N)n(Cc3ccccc3)c(=O)[nH]c2=O)sc1C	–	–	–	–	–	·	·	·
O=C(Oc1ccc2[nH]cc(CCN3C(=O)c4ccccc4C3=O)c2c1)c1ccco1	–	–	–	–	-11	26%	–	–
COc1cccc(-c2ccc(SCc3ccccn3)nn2)c1	–	–	–	–	–	–	–	–
CCC(=O)N(CCC1(c2ccccc2OC)CCOC(C(C)C)C1)Cc1ccco1 (configuration not stated)	–	–	–	–	-14	47%	–	46%
SMILES	hERG rescue	KCNQ1 block	KCNK3 inh	KCNQ1 act	KCNK9 block	KCNK9 inh conf	Kir2-1 spec	HEK293 Tl ctr
O=C(Nc1ccccc1)OCCOc1ccccc1	–	–	–	–	–	·	·	·
Cc1cccc(C(=O)N2CCCC(Nc3ccc(C)c(C)c3)C2)n1 (configuration not stated)	–	–	–	–	–	–	–	–
O=S(=O)(Nc1ncnc2scc(-c3ccc(F)cc3)c12)c1cc(F)ccc1F	–	6	–	–	–	–	–	–
CSc1cccc(CN2CCC(CCC(=O)NC3CC3)CC2)c1	–	–	–	–	–	·	·	·
CCN(C(=O)c1cccnc1SC)C12CC3CC(CC(C3)C1)C2	–	–	–	–	–	·	·	·
Cc1ccc(C)c(NS(=O)(=O)c2cc(C(=O)N3CCc4ccccc4C3)ccc2Cl)c1	–	–	–	–	-16.8	57.0%	–	36.0%
COc1ccc(C(=O)/C=C/c2cc(OC)c(O)c(OC)c2)c(F)c1	–	–	–	–	–	·	·	·
CC(=O)N1CCCC(C(=O)c2ccc3c4c(cccc24)CC3)C1 (configuration not stated)	–	–	–	–	–	–	–	–
Cc1ccc(CN2CCN(Cc3ccccc3C(F)(F)F)CC2)cc1	–	–	–	–	–	–	–	–
Cc1nc(-c2coc3c(CN(C)C)c(O)ccc3c2=O)cs1	–	–	–	–	-8.2	–	–	–
COCc1cc(C)nc(SCC(=O)Oc2ccccc2)c1C#N	–	–	–	–	–	·	·	·
O=C(COc1ccc2ccccc2c1)N1c2ccccc2Sc2ccccc21	–	–	–	–	-12.8	55.5%	–	45.5%
Cc1cccc(NS(=O)(=O)c2cc(C(=O)N3CCc4ccccc4C3)ccc2Cl)c1C	–	–	–	–	-15	68%	–	–
CC(=O)c1ccc(N2CCN(S(=O)(=O)c3ccc4c(c3)NC(=O)CO4)CC2)cc1	–	–	–	–	–	·	·	·
CCCCCCCCCCCCN1[C@@H](CC(=O)O)c2cc(F)ccc2S1(=O)=O	–	–	–	–	–	–	–	–
Cc1ccc(O)c(-c2cc(C(=O)Nc3cccnc3)[nH]n2)c1	–	–	–	–	–	·	·	·
CC(NC(=S)NC1CCCCC1)c1ccccc1 (configuration not stated)	–	–	–	–	–	·	·	·
C/C(=C/C=N/Nc1nc(N2CCCCC2)nc(N2CCCCC2)n1)c1ccccc1	–	–	–	–	-8.7	44%	–	–
NC(=O)CC1C(=O)N(c2ccccc2)C(=S)N1NC(=O)c1ccccc1 (configuration not stated)	–	–	–	–	–	·	·	·
O=C1C(=O)N(C2CCS(=O)(=O)C2)C(c2cccc(O)c2)/C1=C(/O)c1ccc(Cl)cc1 (configuration not stated)	–	–	–	–	–	·	·	·
Cc1nn(Cc2ccccc2)c(=O)n1N(C)c1ncc(C(F)(F)F)cc1Cl	–	–	–	–	–	–	–	–
Cc1ccc(-n2c(SCC(=O)N3CC(=O)Nc4ccccc43)nc3ccccc3c2=O)cc1C	–	–	–	–	–	·	·	·
